One assay relates to Pneumocystis carinii. As to the kind of experiment: Antipneumocystis activity against Pneumocystis carinii assessed as reduction of ATP level after 72 hrs by bioluminescent assay. The assay is classed as functional, organism-based. In a few lines:
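P. carinii from corticosteroid-immunosuppressed male CD rat lungs (methylprednisolone 20 mg/kg weekly, inoculated intratracheally or intranasally), cryopreserved, thawed at 37°C, 5 × 10^7 nuclei/ml in RPMI-1640 with 20% calf serum; 5% CO2, 37 °C. Screened at 100 µg/ml; titrated if ATP fell ≥50%. ATPlite luciferin-luciferase luminescence at 72 h; triplicate wells, 3 assays, two batches; IC50 by linear regression of % ATP decrease vs log concentration.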

Another assay deals with A549. As to the kind of experiment: Cytotoxicity against human A549 cells. The assay is classed as cell-based.
The nature of assay [1]: Cytotoxicity against rat L2 cells. The assay is classed as cell-based.

The values below come from ChEMBL document CHEMBL1932958, “Analogs of pentamidine as potential anti-Pneumocystis chemotherapeutics” (Eur J Med Chem, 2012).

What is called IC50 is the midpoint of a concentration-inhibition curve. For the molecule `CN(CCOc1ccc(C(=N)N)cc1)CCOc1ccc(C(=N)N)cc1.Cl.Cl`, the IC50 in the assay on Pneumocystis carinii was 1.73 µM; with A549 it was over 100 µg/mL; in assay [1], over 100 µg/mL.
`COc1cc(C(=N)N)ccc1OCCN(C)CCOc1ccc(C(=N)N)cc1OC.Cl.Cl`: the IC50 is 3.41 µM in the assay on Pneumocystis carinii, over 100 µg/mL in the assay with A549 and over 100 µg/mL in assay [1].
As to `COc1cc(C(=N)N)cc(OC)c1OCCN(C)CCOc1c(OC)cc(C(=N)N)cc1OC.Cl.Cl`, the IC50 in the assay with Pneumocystis carinii was 6.26 µM; in the assay on A549 it was over 100 µg/mL; in assay [1], over 100 µg/mL.
Consider `CN(CCCCCN(C)c1ccc(C(=N)N)cc1)c1ccc(C(=N)N)cc1.Cl.Cl`, for which the values for the IC50 (in the assay on Pneumocystis carinii; with A549; in assay [1]) were 1.99 µM, over 100 µg/mL and 47.1 µg/mL, respectively.
For `Cl.Cl.N=C(N)c1ccc(NCCOCCNc2ccc(C(=N)N)cc2)cc1` the same measures were 1.11 µM, over 100 µg/mL and 36.9 µg/mL.
For `Cl.Cl.N=C(N)c1ccc(OCCOCCOc2ccc(C(=N)N)cc2)cc1` the same measures were 2.13 µM, over 100 µg/mL and over 100 µg/mL.
For `COc1cc(C(=N)N)ccc1OCCOCCOc1ccc(C(=N)N)cc1OC.Cl.Cl` the same measures were 4.21 µM, over 100 µg/mL and over 100 µg/mL.
In the case of `COc1cc(C(=N)N)cc(OC)c1OCCOCCOc1c(OC)cc(C(=N)N)cc1OC.Cl.Cl`, the results for the IC50 (in the assay with Pneumocystis carinii; in the assay on A549; in assay [1]) were 13 µM, over 100 µg/mL and over 100 µg/mL, respectively.
In the case of `COc1cc(C(=N)N)cc(OC)c1OCCCCCOc1c(OC)cc(C(=N)N)cc1OC.Cl.Cl`, the IC50 was 3 µM in the assay with Pneumocystis carinii, over 100 µg/mL in the assay with A549 and 17.8 µg/mL in assay [1].
The corresponding values for `Cl.Cl.N=C(N)c1ccc(OCCSCCOc2ccc(C(=N)N)cc2)cc1` are 1.18 µM, over 100 µg/mL and over 100 µg/mL.
For `Cl.Cl.N=C(N)c1ccc(OCCN(CCOc2ccc(C(=N)N)cc2)S(=O)(=O)c2ccccc2)cc1` the same measures were 1.33 µM, over 100 µg/mL and over 100 µg/mL.
Take `COc1cc(C(=N)N)ccc1OCCN(CCOc1ccc(C(=N)N)cc1OC)S(=O)(=O)c1ccccc1.Cl.Cl`: the half-inhibitory concentration (IC50) was 2.66 µM in the assay with Pneumocystis carinii, over 100 µg/mL with A549 and over 100 µg/mL in assay [1].
`COc1cc(C(=N)N)cc(OC)c1OCCN(CCOc1c(OC)cc(C(=N)N)cc1OC)S(=O)(=O)c1ccccc1.Cl.Cl`: the results for the IC50 (in the assay with Pneumocystis carinii; with A549; in assay [1]) were 4.4 µM, over 100 µg/mL and over 100 µg/mL, respectively.
With `COc1cc(C(=N)N)ccc1OCCN(CCOc1ccc(C(=N)N)cc1OC)S(=O)(=O)c1ccc(NC(C)=O)cc1.Cl.Cl`, the figures for the IC50 (in the assay on Pneumocystis carinii; in the assay on A549; in assay [1]) were 3.71 µM, over 100 µg/mL and over 100 µg/mL, respectively.
On to `COc1cc(C(=N)N)cc(OC)c1OCCN(CCOc1c(OC)cc(C(=N)N)cc1OC)S(=O)(=O)c1ccc(N)cc1.Cl.Cl`, for which the results for the IC50 (in the assay with Pneumocystis carinii; in the assay with A549; in assay [1]) were 4.16 µM, over 100 µg/mL and over 100 µg/mL, respectively.
As to `Cl.Cl.N=C(N)c1ccc(C(=O)NCCCNC(=O)c2ccc(C(=N)N)cc2)cc1`, the half-maximal inhibitory concentration (IC50) with Pneumocystis carinii is 2.99 µM; in the assay on A549 it was over 100 µg/mL; in assay [1], over 100 µg/mL.
Regarding `Cl.Cl.N=C(N)c1ccc(C(=O)NCCCCNC(=O)c2ccc(C(=N)N)cc2)cc1`, the values for the IC50 (in the assay with Pneumocystis carinii; in the assay with A549; in assay [1]) were 3.58 µM, over 100 µg/mL and over 100 µg/mL, respectively.
Consider `Cl.Cl.N=C(N)c1ccc(C(=O)NCCCCCNC(=O)c2ccc(C(=N)N)cc2)cc1`, for which the concentration for half-maximal inhibition (IC50) was 14.3 µM with Pneumocystis carinii, over 100 µg/mL in the assay with A549 and over 100 µg/mL in assay [1].
For `Cl.Cl.N=C(N)c1ccc(C(=O)NCCCCCCNC(=O)c2ccc(C(=N)N)cc2)cc1`, the IC50 with Pneumocystis carinii was 9.15 µM; in the assay on A549 it was over 100 µg/mL; in assay [1], over 100 µg/mL.
